Among the data in ChEMBL document CHEMBL4138188, “Eurycomalactone Inhibits Expression of Endothelial Adhesion Molecules at a Post-Transcriptional Level” (J Nat Prod, 2017) are Activity and inhibition values, retold here.

The nature of data set [1]: Effect on basal VCAM-1 expression level in HUVECtert at 0.5 to 10 uM incubated for 30 mins by flow cytometry. Type of data set: ADME. The note with it: human, 0.5 h. In short, it runs like this: (§1)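 Unstimulated HUVECtert treated with 0.5−10 μM test agent without TNFα; surface VCAM-1, ICAM-1 or E-selectin stained with FITC-labelled antibodies and read by flow cytometry.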
For orientation: A flow cytometer gives signals particle by particle.

The nature of data set [2]: Effect on basal ICAM-1 expression level in HUVECtert at 0.5 to 10 uM incubated for 30 mins by flow cytometry. The settings on record: human, 0.5 h. Type of data set: ADME. Summed up:
as §1

Data set [3] has as its target T1, Inhibitor of nuclear factor kappa-B kinase subunit alpha (Homo sapiens) (UniProt O15111).
T1 sequence (whole entry): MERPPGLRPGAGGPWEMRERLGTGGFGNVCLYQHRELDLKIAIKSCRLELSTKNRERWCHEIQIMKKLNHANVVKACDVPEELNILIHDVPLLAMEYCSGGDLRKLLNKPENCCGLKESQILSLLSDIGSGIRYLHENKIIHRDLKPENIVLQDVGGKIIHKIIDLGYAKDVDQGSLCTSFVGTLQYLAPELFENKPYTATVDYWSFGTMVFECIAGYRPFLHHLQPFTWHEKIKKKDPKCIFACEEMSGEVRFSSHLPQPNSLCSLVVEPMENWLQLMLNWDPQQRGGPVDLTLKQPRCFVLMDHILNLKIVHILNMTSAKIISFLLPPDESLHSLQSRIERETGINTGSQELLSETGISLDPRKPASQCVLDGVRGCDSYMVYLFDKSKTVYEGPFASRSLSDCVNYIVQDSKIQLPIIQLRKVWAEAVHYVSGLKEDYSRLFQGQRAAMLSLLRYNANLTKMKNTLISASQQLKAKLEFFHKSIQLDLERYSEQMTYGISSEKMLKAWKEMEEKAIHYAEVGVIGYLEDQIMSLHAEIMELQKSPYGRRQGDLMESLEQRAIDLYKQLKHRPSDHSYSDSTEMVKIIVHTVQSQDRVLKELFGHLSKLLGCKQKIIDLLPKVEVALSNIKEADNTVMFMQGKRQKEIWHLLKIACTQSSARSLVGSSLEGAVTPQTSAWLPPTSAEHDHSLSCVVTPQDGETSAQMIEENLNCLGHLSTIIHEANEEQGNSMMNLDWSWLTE
In words: Inhibition of IKKalpha phosphorylation level in TNFalpha-stimulated HUVECtert at 2 uM pretreated for 30 mins followed by TNFalpha stimulation measured after 5 to 15 mins by Western blot analysis. Summed up:
(§2)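 HUVECtert on gelatin-coated dishes pretreated with 2 μM agent or 0.1% DMSO, then TNFα 10 ng/mL; p-IKKα/β, p-IκBα and total IκBα immunoblotted at 5 or 15 min post-stimulation, actin loading control; means ± SD, n = 3, one-way ANOVA/Dunnett.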
On the technique in general: Immunoblotting shows a protein as a band on a membrane.

In data set [4] the target is T2, NF-kappa-B inhibitor alpha (Homo sapiens) (UniProt P25963).
T2 sequence (whole entry): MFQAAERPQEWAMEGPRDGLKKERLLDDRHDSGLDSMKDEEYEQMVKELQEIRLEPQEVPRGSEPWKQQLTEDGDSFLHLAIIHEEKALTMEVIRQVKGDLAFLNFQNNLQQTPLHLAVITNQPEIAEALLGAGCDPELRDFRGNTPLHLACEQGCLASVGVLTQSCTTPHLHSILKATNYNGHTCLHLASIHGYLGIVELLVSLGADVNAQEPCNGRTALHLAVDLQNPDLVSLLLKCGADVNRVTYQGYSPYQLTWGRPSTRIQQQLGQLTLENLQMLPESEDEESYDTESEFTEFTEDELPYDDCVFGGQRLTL
In words: Inhibition of IkappaBalpha phosphorylation level in TNFalpha-stimulated HUVECtert at 2 uM pretreated for 30 mins followed by TNFalpha stimulation measured after 5 to 15 mins by Western blot analysis. In short, it runs like this:
as §2

Data set [5] concerns the target T2, NF-kappa-B inhibitor alpha (Homo sapiens). In words: Inhibition of IkappaBalpha degradation in TNFalpha-stimulated HUVECtert at 2 uM pretreated for 30 mins followed by TNFalpha stimulation measured after 5 to 15 mins by Western blot analysis. In short, it runs like this:
as §2

Data set [6] is filed under the species Homo sapiens. Briefly: Reduction in cyclin D1 level in HUVECtert at 2 uM by Western blot analysis. In kind it is functional. The note with it: TDE = time-dependent effect. Summed up: (§3)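 HUVECtert treated with 1 μM cycloheximide, 2 μM agent, vehicle, or left untreated for a time course; cyclin D1 or survivin by Western blot, actin loading control; means ± SD of three blots, one-way ANOVA/Dunnett versus untreated.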

For data set [7], the species on record is Homo sapiens. In words: Reduction in survivin level in HUVECtert at 2 uM measured up to 480 mins by Western blot analysis. In kind it is functional. Summed up: as §3
For data set [8], the species on record is Homo sapiens. In words: Reduction in cyclin A level in HUVECtert at 2 uM after 8 hrs by Western blot analysis. In kind it is functional.
For data set [9], the species on record is Homo sapiens. In words: Inhibition of NF-kappaB in HUVECtert assessed as reduction in cyclin D1 mRNA expression level at 2 uM measured up to 240 mins by qRT-PCR analysis. In short, it runs like this: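 HUVECtert incubated without TNFα with 2 μM agent, 1 μM cycloheximide or 0.1% DMSO for 0.5−4 h; cyclin D1 mRNA by qRT-PCR, 2−ΔΔCt analysis.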
(In qPCR the cycle at which signal appears reflects the starting amount.)

Calls of active or inactive are those of the source. The rule behind the calls is not given here.

As for `CC1=CC(=O)[C@@H](O)[C@@]2(C)[C@H]1CC(=O)[C@@]1(C)[C@H]3C(=O)O[C@H]([C@@H]3C)[C@H](O)[C@@H]12` [EURYCOMALACTONE], the Activity result in [1] is “Non-Toxic”; in data set [2], “Non-Toxic”; in the data set filed under Homo sapiens [6], “Tde”. Moreover, the inhibition entry (in data set [3]; in data set [4]; in data set [5]; in the data set listed under Homo sapiens [9]) was “inactive” throughout. For the same compound, the outcome in the data set filed under Homo sapiens [7] and in the data set filed under Homo sapiens [8] was inactive.
